This is an account of results in article PMC3172161 (ACS chemical neuroscience, 2011).

Data set [1] concerns the target T1, rat mGlu5 (Rattus norvegicus, UniProt P31424). Put plainly: Calcium mobilization assay. It is filed as cell-based. To be noted: for % Glu Max: amplitude of response in the presence of 30 μM test compound as a percentage of maximal response (100 μM glutamate). Put shortly: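 HEK293A cells stably expressing rat mGlu5 were plated at 20K/well and grown overnight at 37 °C in 6% CO2. They were loaded with 2 μM Fluo-4 AM at 37 °C in HBSS with 20 mM HEPES and 2.5 mM probenecid. Compound (10-point 1:3 series, 30 μM–1 nM final) was added 140 s before EC20 glutamate, then EC80 glutamate 74 s later. Ca2+ fluorescence read at 1 Hz; IC50 from four-parameter logistic fit.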
On the technique in general: Calcium assays in cells follow changes in intracellular calcium, usually with a dye or a luminescent sensor.

Another data set addresses mGlu2 (Homo sapiens, UniProt Q14416). Put plainly: Cell based functional selectivity assay.
Data set [2] concerns C57Bl/6J mice. In words: Food reinforcer self-administration, progressive ratio responding. It is filed as in vivo, mouse. To be noted: 3, 10, 30 mg/kg i.p., 10 min prior to sessions. Put shortly: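 Male C57Bl/6J mice (3–5 weeks) responded for ~40 μl of 10% vanilla Ensure: 10–14 daily 1 h FR-1 sessions, then 2 h progressive-ratio sessions. Test compound (0, 3, 10, 30 mg/kg in 10% Tween-80) or reference NAM (0, 1.5, 5, 15 mg/kg in saline) given ip, 20 ml/kg, 10 min pre-session. Latin square, doses 48 h apart. Reinforcers earned analysed by repeated-measures ANOVA/Dunnett.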

Data set [3] can be described thus: Stability in liver microsomes. It is filed as in vitro ADME. To be noted: mouse liver microsomes; 1 μM, 15 min, 37 °C, NADPH. Put shortly: (§1)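 Test compound at 1 μM was incubated 15 min at 37 °C with shaking, with human or mouse liver microsomes, phosphate buffer and NADPH. Samples were analysed by UPLC-ESI-MS/MS on a C18 column with a formic acid/acetonitrile gradient. % parent remaining was calculated against similarly prepared un-incubated controls.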

The target in data set [4] is T1, rat mGlu5. Put plainly: Radioligand binding assay, [3H]methoxyPEPy competition. Put shortly:
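Competition binding used membranes from rat mGlu5 HEK293A cells (40 μg/well) in 50 mM Tris/0.9% NaCl, pH 7.4, with [3H]methoxyPEPy (2 nM final) and test compound. Incubation was 1 h at room temperature with shaking, then GF/B filtration, 3–4 buffer washes and scintillation counting. Non-specific binding defined with 5 μM MPEP; curves fitted by four-parameter logistic equation.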

Data set [5] in a line: Brain homogenate binding assay. It is filed as in vitro ADME. To be noted: mouse. Put shortly: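 Fresh mouse brains (6–8) were homogenized 1:3 (w/w) in PBS on ice, spiked at 1000 ng/g and run in triplicate. Rapid equilibrium dialysis was against PBS for 4 h at 37 °C, 130 rpm. Matrix-balanced aliquots were extracted with acetonitrile/internal standard and analysed by LC/MS/MS. fu = buffer/homogenate peak-area ratio, corrected for homogenate dilution.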

Data set [6] is described as follows: Mouse pharmacokinetic study, intraperitoneal dosing. It is filed as in vivo. Put shortly: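 Male CD-1 mice (~30 g) received 10 mg/kg ip as a 0.5 mg/ml microsuspension in 10% Tween 80/water (20 ml/kg). Plasma (cardiac puncture, EDTA) and PBS-washed brains were collected at 15, 30, 60, 180 and 360 min, n=3 per time. Brains homogenized 1:5 (w/w) in PBS; samples precipitated with acetonitrile plus internal standard and run on HPLC/MS/MS. Dilution-corrected; noncompartmental analysis.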

Another data set has as its target mGlu3 (Homo sapiens, UniProt Q14832). In words: Cell based functional selectivity assay.
Data set [7] can be described thus: Stability in liver microsomes. It is filed as in vitro ADME. To be noted: human liver microsomes; 1 μM, 15 min, 37 °C, NADPH. Put shortly:
as §1
A general note: Microsomes from liver hold many membrane-bound enzymes, among them those of drug oxidation.

For the next data set, the target named is mGlu4 (Homo sapiens, UniProt Q14833). Put plainly: Cell based functional selectivity assay.
The test system of data set [8] is C57Bl/6J mice. In words: Operant sensation seeking. To be noted: 10 min prior to sessions. Format: in vivo, mouse. Put shortly: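 Male C57Bl/6J mice (3–5 weeks) responded for varied visual and auditory stimuli: 10–14 daily 1 h FR-1 sessions, then 2 h progressive-ratio sessions. Test compound (0, 3, 10, 30 mg/kg in 10% Tween-80) or reference NAM (0, 1.5, 5, 15 mg/kg in saline; 12 FR sessions) given ip, 20 ml/kg, 10 min pre-session. Latin square, doses 48 h apart. Reinforcers earned analysed by repeated-measures ANOVA/Dunnett.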

A further data set addresses mGlu1 (Homo sapiens, UniProt Q13255). Put plainly: Cell based functional selectivity assay.
The target of the next data set is mGlu7 (Homo sapiens, UniProt Q14831). Put plainly: Cell based functional selectivity assay.
Another data set deals with male CD-1 mice. In words: Marble burying model of anxiety. It is filed as in vivo, mouse. To be noted: 15 minute pretreatment. Put shortly:
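Male CD-1 mice (30–35 g) were habituated 30 min to the test room. After 15 min pretreatment each was placed alone in a cage with 12 evenly spaced marbles on 2.5 cm bedding. Burying recorded over 30 min; counterbalanced design; Dunnett's test versus vehicle.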

The nature of data set [9]: Plasma protein binding assay. Format: in vitro ADME. To be noted: human.
Data set [10] deals with mGlu5 in rat cortical astrocytes (Rattus norvegicus, UniProt P31424). Put plainly: Rat cortical astrocytes assay. It is filed as cell-based. To be noted: fixed concentration 10 μM, increasing concentrations of glutamate.
The target in the next data set is mGlu8 (Homo sapiens, UniProt O00222). Put plainly: Cell based functional selectivity assay.
The nature of data set [11]: Plasma protein binding assay. Format: in vitro ADME. To be noted: mouse.
[12] abbreviates: male, CD-1, mouse, brain, ip, 10 mg/kg.
Setting [13] is: mouse, 10 mg/kg intraperitoneal.

Where two headings read alike, the source gives them in different places. Some results are limits rather than exact numbers.

In general, IC50 refers to the concentration at which inhibition is half-maximal. For orientation: fraction unbound means free concentration divided by total concentration. Read a high fraction unbound as weak binding. One may read the Tmax as the time from dosing to the highest level. For orientation: AUC(0-t) means exposure summed from dosing to a finite time, without extrapolation to infinity. Read a high AUC(0-t) as more exposure.

T1 sequence (P31424 21-1203): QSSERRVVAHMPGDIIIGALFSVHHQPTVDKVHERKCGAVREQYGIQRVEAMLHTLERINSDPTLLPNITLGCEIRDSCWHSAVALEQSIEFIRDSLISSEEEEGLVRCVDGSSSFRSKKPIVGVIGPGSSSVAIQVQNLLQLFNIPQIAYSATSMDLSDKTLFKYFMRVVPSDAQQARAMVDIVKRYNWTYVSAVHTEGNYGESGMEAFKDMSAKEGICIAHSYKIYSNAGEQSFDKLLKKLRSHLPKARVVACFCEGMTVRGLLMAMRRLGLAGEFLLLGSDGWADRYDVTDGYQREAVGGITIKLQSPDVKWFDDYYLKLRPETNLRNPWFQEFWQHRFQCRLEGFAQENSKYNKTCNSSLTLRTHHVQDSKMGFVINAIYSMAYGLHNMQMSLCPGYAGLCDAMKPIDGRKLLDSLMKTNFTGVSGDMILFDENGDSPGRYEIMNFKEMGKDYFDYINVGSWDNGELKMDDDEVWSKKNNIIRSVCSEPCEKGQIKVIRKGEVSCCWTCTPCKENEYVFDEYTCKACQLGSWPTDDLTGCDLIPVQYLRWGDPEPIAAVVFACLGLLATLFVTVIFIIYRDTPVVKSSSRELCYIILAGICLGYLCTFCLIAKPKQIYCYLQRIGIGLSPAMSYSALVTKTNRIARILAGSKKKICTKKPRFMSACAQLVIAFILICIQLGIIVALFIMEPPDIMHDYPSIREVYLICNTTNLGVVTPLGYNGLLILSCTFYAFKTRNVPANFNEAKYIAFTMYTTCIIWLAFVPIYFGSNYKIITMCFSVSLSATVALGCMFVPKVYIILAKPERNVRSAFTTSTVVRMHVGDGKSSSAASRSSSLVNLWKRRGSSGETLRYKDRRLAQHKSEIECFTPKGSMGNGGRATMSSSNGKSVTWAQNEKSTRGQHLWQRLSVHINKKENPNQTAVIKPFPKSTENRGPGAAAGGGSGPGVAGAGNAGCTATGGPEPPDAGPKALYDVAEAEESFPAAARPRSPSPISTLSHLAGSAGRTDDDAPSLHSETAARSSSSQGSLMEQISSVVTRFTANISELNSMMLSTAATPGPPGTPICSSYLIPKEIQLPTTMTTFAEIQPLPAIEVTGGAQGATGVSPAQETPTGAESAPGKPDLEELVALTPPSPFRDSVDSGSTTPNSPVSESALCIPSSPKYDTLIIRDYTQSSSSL
Chain of mGlu4 (Q14833 33-912): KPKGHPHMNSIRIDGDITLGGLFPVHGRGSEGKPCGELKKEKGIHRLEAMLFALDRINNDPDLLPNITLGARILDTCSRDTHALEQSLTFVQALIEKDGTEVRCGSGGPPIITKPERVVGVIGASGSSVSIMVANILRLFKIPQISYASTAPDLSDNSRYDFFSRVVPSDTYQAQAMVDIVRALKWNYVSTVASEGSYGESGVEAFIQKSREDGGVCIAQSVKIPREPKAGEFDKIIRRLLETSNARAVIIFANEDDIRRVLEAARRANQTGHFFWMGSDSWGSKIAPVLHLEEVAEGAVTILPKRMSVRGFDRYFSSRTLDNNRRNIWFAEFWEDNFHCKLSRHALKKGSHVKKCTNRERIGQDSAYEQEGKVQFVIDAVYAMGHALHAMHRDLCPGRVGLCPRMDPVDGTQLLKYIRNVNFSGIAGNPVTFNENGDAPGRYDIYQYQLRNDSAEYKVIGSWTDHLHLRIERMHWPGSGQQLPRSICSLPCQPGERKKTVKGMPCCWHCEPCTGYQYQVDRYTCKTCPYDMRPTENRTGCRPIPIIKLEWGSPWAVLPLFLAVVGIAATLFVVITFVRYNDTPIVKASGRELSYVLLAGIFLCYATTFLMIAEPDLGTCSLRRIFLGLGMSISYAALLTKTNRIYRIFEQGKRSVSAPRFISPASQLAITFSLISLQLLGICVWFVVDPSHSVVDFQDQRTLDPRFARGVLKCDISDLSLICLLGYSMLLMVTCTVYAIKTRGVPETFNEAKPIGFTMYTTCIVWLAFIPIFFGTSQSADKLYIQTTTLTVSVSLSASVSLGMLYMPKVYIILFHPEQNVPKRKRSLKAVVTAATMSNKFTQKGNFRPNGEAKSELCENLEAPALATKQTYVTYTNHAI
Chain of mGlu1 (Q13255 19-1194): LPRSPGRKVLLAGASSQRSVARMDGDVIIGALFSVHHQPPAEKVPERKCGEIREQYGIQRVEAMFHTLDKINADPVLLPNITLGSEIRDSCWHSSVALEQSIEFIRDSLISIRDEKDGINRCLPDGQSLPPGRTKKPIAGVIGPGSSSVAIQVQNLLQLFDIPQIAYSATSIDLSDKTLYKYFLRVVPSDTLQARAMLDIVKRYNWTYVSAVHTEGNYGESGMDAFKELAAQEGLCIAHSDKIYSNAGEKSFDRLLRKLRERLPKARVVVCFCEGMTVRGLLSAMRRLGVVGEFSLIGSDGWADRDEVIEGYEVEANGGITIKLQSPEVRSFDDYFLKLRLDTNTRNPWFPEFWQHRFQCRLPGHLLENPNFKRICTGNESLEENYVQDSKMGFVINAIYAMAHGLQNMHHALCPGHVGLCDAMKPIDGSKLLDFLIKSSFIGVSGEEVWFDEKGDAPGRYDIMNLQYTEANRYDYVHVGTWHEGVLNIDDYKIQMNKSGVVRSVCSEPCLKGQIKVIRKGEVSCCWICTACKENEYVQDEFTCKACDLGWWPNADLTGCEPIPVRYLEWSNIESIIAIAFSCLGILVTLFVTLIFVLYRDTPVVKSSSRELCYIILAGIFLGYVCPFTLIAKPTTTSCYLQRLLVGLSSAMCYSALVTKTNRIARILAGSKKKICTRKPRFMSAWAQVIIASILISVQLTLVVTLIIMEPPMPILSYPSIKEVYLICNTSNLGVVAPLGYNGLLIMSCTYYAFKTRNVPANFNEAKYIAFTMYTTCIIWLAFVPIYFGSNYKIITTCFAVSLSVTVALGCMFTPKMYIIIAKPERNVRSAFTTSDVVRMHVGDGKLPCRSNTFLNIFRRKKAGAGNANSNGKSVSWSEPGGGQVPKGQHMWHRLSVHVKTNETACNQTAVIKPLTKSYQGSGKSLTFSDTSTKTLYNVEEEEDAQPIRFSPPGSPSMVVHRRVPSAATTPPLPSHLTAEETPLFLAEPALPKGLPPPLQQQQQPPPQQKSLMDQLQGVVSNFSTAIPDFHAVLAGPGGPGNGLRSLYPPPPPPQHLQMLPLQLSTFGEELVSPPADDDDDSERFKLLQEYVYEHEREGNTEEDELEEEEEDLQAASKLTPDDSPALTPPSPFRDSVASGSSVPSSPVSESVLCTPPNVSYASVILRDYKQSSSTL
Chain of mGlu2 (Q14416 19-872): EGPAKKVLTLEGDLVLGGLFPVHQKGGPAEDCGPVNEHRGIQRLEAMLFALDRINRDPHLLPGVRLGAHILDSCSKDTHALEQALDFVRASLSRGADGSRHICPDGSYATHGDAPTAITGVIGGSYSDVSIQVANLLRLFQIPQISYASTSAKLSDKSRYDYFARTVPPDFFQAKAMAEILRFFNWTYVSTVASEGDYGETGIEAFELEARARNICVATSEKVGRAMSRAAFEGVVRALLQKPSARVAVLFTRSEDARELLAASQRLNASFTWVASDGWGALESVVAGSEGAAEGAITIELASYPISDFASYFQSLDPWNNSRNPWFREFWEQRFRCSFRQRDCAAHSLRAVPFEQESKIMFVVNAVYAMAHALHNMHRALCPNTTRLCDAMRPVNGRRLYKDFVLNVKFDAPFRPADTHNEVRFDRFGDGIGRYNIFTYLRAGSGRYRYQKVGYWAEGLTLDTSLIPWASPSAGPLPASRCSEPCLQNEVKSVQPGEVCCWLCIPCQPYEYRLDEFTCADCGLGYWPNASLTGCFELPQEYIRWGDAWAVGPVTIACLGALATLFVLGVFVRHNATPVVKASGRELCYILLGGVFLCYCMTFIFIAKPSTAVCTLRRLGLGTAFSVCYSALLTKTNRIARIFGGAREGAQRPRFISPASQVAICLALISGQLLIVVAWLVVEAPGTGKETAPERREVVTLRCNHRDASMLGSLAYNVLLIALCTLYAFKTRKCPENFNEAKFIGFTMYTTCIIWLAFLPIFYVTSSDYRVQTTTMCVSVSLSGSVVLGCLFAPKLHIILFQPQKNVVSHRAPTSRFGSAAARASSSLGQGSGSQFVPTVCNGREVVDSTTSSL
Chain of mGlu5 in rat cortical astrocytes (P31424 21-1203): as the sequence (P31424 21-1203) above
Chain of mGlu8 (O00222 34-908): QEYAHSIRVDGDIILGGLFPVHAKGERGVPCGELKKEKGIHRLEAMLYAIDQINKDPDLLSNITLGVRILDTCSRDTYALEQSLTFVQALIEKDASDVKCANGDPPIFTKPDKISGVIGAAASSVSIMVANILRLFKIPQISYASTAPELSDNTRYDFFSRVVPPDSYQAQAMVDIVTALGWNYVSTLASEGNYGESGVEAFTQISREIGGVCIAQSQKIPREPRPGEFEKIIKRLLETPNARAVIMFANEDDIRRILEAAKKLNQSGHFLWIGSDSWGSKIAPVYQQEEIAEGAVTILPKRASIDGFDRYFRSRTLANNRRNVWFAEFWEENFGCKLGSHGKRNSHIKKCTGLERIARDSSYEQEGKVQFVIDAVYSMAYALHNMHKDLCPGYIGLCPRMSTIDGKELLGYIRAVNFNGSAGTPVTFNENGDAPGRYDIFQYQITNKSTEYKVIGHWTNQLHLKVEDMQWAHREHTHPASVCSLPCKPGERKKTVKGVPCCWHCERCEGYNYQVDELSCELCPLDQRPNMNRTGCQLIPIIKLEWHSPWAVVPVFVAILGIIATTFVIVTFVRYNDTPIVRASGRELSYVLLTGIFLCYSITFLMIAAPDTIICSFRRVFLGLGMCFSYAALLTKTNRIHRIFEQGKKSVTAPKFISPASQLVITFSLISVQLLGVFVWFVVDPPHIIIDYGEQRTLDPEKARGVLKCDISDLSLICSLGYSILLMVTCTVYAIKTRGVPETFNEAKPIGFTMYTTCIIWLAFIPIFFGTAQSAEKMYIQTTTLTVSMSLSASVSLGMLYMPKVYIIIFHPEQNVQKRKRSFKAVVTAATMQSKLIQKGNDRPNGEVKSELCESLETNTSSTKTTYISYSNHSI

As for `Cc1ccc2ccc(-c3cc(F)cc(C#N)c3)cc2n1` [Compound 3, reference compound], the “% Glu Max” value at rat mGlu5 [1] (average of n ≥ 3) was found to be 1.2 ± 0.3%. Further, the IC50 on rat mGlu5 [1] (read-out: mGlu5 IC50, calcium mobilization, EC80 glutamate, HEK293A cells expressing rat mGlu5, average of n ≥ 3) came out at 9.5 ± 1.6 nM.
For the compound `Cc1nc2cc(-c3cc(F)cc(C#N)c3)ccc2s1` [Compound 18, 3-fluoro-5-(2-methylbenzo[d]thiazol-5-yl)benzonitrile], the “selectivity, activity against mGlu2” value on mGlu2 was “inactive”. The IC50 at rat mGlu5 [1] is 61 ± 7 nM. For the same compound, at rat mGlu5 [1] (average of n ≥ 3), the “% Glu Max” value is given as 0.63 ± 0.12%. Also, the “progressive ratio responding for food reinforcer” value in the data set with C57Bl/6J mice [2] is listed as “no significant effects”. For the same compound, the “% Parent Remaining” value in [3] worked out at 18%; in data set [7], 20%. For the same compound, the “block of radioligand binding” value at rat mGlu5 [4] ([3H]3-methoxy-5-(pyridin-2-ylethynyl)pyridine, at the highest concentration) is “almost completely block the binding of the radioligand”. In addition, the “Ki for binding relative to potency in the functional assay” value at rat mGlu5 [4] ([3H]methoxyPEPy competition versus calcium mobilization IC50) is recorded as “approximately eight fold less”. In addition, the fraction unbound at 4 h, 1000 ng/g in [5] was 0.001; in [9], 0.006; in [11], 0.005. For the same compound, the Tmax in data set [6] (setting [12]) is 15 min. Further, the concentration at 30 min in [6] (setting [12]) is 3.75 µM. The AUC(0-t) in [6] (male, CD-1, mouse, plasma, ip, 10 mg/kg) stood at 801 ng·h/mL. The compound also came in with an AUC0-6h in brain in data set [6] (setting [13]) of 1530 ng·h/g. For the same compound, the “brain exposure until the one hour time point” value in data set [6] (setting [13]) is “above 500 ng/g”. In [6] (mouse, 10 mg/kg intraperitoneal, AUC0-6h), the “exposure in brain relative to plasma” value is listed as “nearly two fold higher”. For the same compound, in data set [6] (mouse, assuming a dose linear increase in exposure from the 10 mg/kg study), the “brain exposure expected at 30 mg/kg” value was more than 10 µM. Also, the “selectivity, activity against mGlu3” value on mGlu3 was “inactive”. The “selectivity, activity against mGlu4” value on mGlu4 was “inactive”. In the data set with C57Bl/6J mice [8] (3, 10, 30 mg/kg i.p.), the “progressive ratio responding for OSS stimuli” value is listed as “dose dependently reduce”. In addition, the “selectivity, activity against mGlu1” value at mGlu1 was “inactive”. Moreover, the “selectivity, activity against mGlu7” value on mGlu7 is “inactive”. Also, the “inhibition of marble burying” value in the data set with male CD-1 mice (30 mg/kg ip) was “Significant inhibition”. The “blockade of the glutamate response” value in data set [10] is on record as “near complete blockade”. For the same compound, on mGlu8, the “selectivity, activity against mGlu8” value was “inactive”.
Consider `Cc1nc(C#Cc2cccnc2)cs1` [MTEP, 3-[(2-methyl-1,3-thiazol-4-yl)ethynyl]pyridine, reference compound], for which the “progressive ratio responding for OSS stimuli” value in the data set on C57Bl/6J mice [8] (1.5, 5, 15 mg/kg i.p.) is recorded as “dose-dependently reduced”. Moreover, the “inhibition of marble burying” value with male CD-1 mice (15 mg/kg ip, positive control) is listed as “significant effect”.
